# Measured values: ChEMBL document CHEMBL1132631, “Comparison of four 64Cu-labeled somatostatin analogues in vitro and in a tumor-bearing rat model: evaluation of new derivatives for positron emission tomography imaging and targeted radiotherapy” (J Med Chem, 1999)
# How the values were obtained:
# Rattus norvegicus [1] = species: Rattus norvegicus; experiment: The percent block of uptake of [64Cu]-TETA-Y3-TATE in somatostatin-rich tissues by a co-injection of compound; assay type: functional
# Method in brief: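 In CA20948 tumor-bearing Lewis rats, [⁶⁴Cu]TETA-Y3-TATE (5.4 μCi, 5 ng) was given i.v. by tail vein, either alone or co-injected with 150 μg of unlabeled competing peptide. All groups were killed at 1 h. Tissues were excised, weighed and γ-counted, with decay correction, to give %ID/g.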
# Rattus norvegicus [2] = species: Rattus norvegicus; experiment: The pancreatic uptake of [64Cu]-TETA-Y3-TATE in somatostatin-rich (ID/g) tissues by a co-injection of compound at 1 h
smiles,measurement,setting,value
C[C@H](O)[C@H](NC(=O)[C@H]1CSSC[C@H](NC(=O)[C@H](N)Cc2ccccc2)C(=O)N[C@@H](Cc2ccc(O)cc2)C(=O)N[C@@H](Cc2c[nH]c3ccccc23)C(=O)N[C@@H](CCCCN)C(=O)N[C@H]([C@H](C)O)C(=O)N1)C(=O)O,Block,Rattus norvegicus [1],> 90%
same,Uptake,Rattus norvegicus [2],0.15 %ID/g
